What is called logD is lipophilicity at a set pH, counting ionised and neutral species.

Data set [1] relates to Hippocampus. Put plainly: Drug uptake in rhesus monkey hippocampus at 115.5 MBq, iv after 30 seconds by PET analysis. The format is ADME, organism-based, Macaca mulatta. The settings on record: in vivo, 0.5 min. In a few lines: (§1)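 A single rhesus monkey, thiamylal induction then 1.5% isoflurane; 90 min 3D dynamic PET after transmission scan; [11C] tracer bolus via crural vein (115.5 MBq at baseline; 87.7 MBq after tariquidar 8 mg/kg iv over 10 min, 0.25 h before). ROIs on individual MRI; decay-corrected %SUV.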

Data set [2] concerns Thalamus. Put plainly: Drug uptake in P-gp-knockout rat thalamus at 78.7 to 189.8 MBq, iv after 90 mins by PET analysis in presence of 10 mg/kg, po unlabeled compound. The format is ADME, organism-based. Also noted: dose 10 mg/kg, route oral. The note with it: in vivo, 1.5 h. In a few lines:
(§2)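 Male Mdr1a-knockout rats (410−500 g) under 1.5% isoflurane at 37 °C; [11C] tracer 78.7−189.8 MBq by tail vein. 90 min list-mode microPET scan with filtered back-projection; ROIs drawn on MRI template; decay-corrected %ID/mL, n = 3. Blocking: unlabeled compound 10 mg/kg po in 5% DMSO/10% cremophor in 10 mM HCl, given 1 h before tracer.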

A short description of data set [3]: Drug uptake in rhesus monkey neocortex at 115.5 MBq, iv after >30 seconds by PET analysis. In kind it is ADME, organism-based, Macaca mulatta. The settings on record: in vivo. In a few lines: as §1
The nature of data set [4]: Metabolic stability in P-gp-knockout rat plasma assessed as unmetabolized drug level at 330 MBq after 30 min by HPLC chromatogram analysis. In kind it is ADME, cell-free. The note with it: read-out: Stability. In a few lines: (§3)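 Mdr1a-knockout rat (450 g) given [11C] tracer 330 MBq iv and decapitated at 30 min. Plasma deproteinised with MeCN; half-brain homogenised in 50% aqueous MeCN and deproteinised. Supernatants run on C18 radio-HPLC (MeCN/H2O/TEA 5/5/0.01, 1.5 mL/min). Parent % = parent peak area/total peak area × 100, decay corrected; n = 1.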

Data set [5] can be described thus: Drug uptake in rhesus monkey cerebellum at 115.5 MBq, iv after >30 seconds by PET analysis. In kind it is ADME, organism-based, Macaca mulatta. The settings on record: in vivo. In a few lines:
as §1

The subject of data set [6] is Brain. Put plainly: Ex vivo drug uptake in P-gp-knockout rat brain assessed as retention time at 330 MBq after 30 min by HPLC chromatogram analysis. The note with it: 0.5 h. In kind it is ADME, tissue-based. In a few lines:
as §3

A short description of data set [7]: Drug uptake in rhesus monkey neocortex at 115.5 MBq, iv after 30 seconds by PET analysis. The format is ADME, organism-based, Macaca mulatta. The note with it: in vivo, 0.5 min. In a few lines: as §1
Data set [8] is described as follows: Drug uptake in P-gp-knockout rat neocortex at 78.7 to 189.8 MBq, iv after 90 mins by PET analysis in presence of 10 mg/kg, po unlabeled compound. The format is ADME, organism-based. Also noted: dose 10 mg/kg, route oral. The settings on record: in vivo, 1.5 h. In a few lines: as §2
The subject of data set [9] is Hippocampus. Put plainly: Drug uptake in P-gp-knockout rat hippocampus at 78.7 to 189.8 MBq, iv after 90 mins by PET analysis. In kind it is ADME, organism-based. The settings on record: in vivo, 1.5 h. In a few lines: as §2
Data set [10] concerns Brain. Put plainly: Ex vivo drug metabolism in P-gp-knockout rat brain assessed as retention time at 330 MBq after 30 min by HPLC chromatogram analysis. The format is ADME, tissue-based. The note with it: 0.5 h. In a few lines: as §3
A short description of data set [11]: Octanol-phosphate buffer partition coefficient, log D of the compound at pH 7.4 by Shake flask method. The format is physicochemical. In a few lines: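 [11C]-labelled compound (about 200 000 cpm) in n-octanol and 0.1 M PBS pH 7.4, vortexed 3 min at rt and centrifuged; weighed aliquots of each phase γ-counted, with the organic layer repartitioned until stable. log D = log(cpm/g octanol ÷ cpm/g PBS); triplicate.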

Data set [12] is described as follows: Metabolic stability in P-gp-knockout rat brain assessed as unmetabolized drug level at 330 MBq after 30 min by HPLC chromatogram analysis. The note with it: read-out: Stability. In kind it is ADME, tissue-based. In a few lines:
as §3

Data set [13] deals with Hippocampus. Put plainly: Drug uptake in rhesus monkey hippocampus at 115.5 MBq, iv after >30 seconds by PET analysis. In kind it is ADME, organism-based, Macaca mulatta. The settings on record: in vivo. In a few lines:
as §1

Data set [14] can be described thus: Drug uptake in P-gp-knockout rat neocortex at 78.7 to 189.8 MBq, iv after 90 mins by PET analysis. The format is ADME, organism-based. The settings on record: in vivo, 1.5 h. In a few lines: as §2
For data set [15], the system named is Thalamus. Put plainly: Drug uptake in P-gp-knockout rat thalamus at 78.7 to 189.8 MBq, iv after 90 mins by PET analysis. The settings on record: in vivo, 1.5 h. In kind it is ADME, organism-based. In a few lines: as §2
The test system of data set [16] is Brain. Put plainly: Drug uptake in rhesus monkey brain at 115.5 MBq, iv by PET analysis in presence of tariquidar. The settings on record: in vivo. The format is ADME, organism-based, Macaca mulatta.
For the next data set, the system named is Cerebellum. Put plainly: Drug uptake in P-gp-knockout rat cerebellum at 78.7 to 189.8 MBq, iv after 90 mins by PET analysis in presence of 10 mg/kg, po unlabeled compound. The format is ADME, organism-based. Also noted: dose 10 mg/kg, route oral. The note with it: in vivo, 1.5 h. In a few lines:
as §2

Data set [17] deals with Hippocampus. Put plainly: Drug uptake in P-gp-knockout rat hippocampus at 78.7 to 189.8 MBq, iv after 90 mins by PET analysis in presence of 10 mg/kg, po unlabeled compound. The note with it: in vivo, 1.5 h. In kind it is ADME, organism-based. Also noted: dose 10 mg/kg, route oral. In a few lines: as §2
The nature of data set [18]: Drug uptake in rhesus monkey cerebellum at 115.5 MBq, iv after 30 seconds by PET analysis. The format is ADME, organism-based, Macaca mulatta. The settings on record: in vivo, 0.5 min. In a few lines: as §1

For the molecule `Cc1ncc(OC[C@@]2(c3cccc(F)c3)C[C@H]2C(=O)Nc2ccc(F)cn2)c(CO[11CH3])n1`, the Drug uptake entry with Hippocampus [1] is reported as “Active”; in the data set with Thalamus [2] it was “Active”; in data set [3], “Not Active”; in [5], “Not Active”; in data set [7], “Active”; in data set [8], “Not Active”. Moreover, the Drug uptake result was “Active” in the data set on Hippocampus [9]; “Not Active” with Hippocampus [13]; “Active” in [14]; “Active” with Thalamus [15]; “Active” in the data set with Brain [16]; “Not Active” in the data set with Cerebellum. The Drug uptake entry is recorded as “Not Active” in the data set with Hippocampus [17] and “Active” in data set [18]. In addition, the remaining at 0.5 h was found to be 12% in data set [4] and 54% in [12]. In addition, the Retention_time is 5.2 min in the data set on Brain [6] and 2 min in the data set with Brain [10]. The logD in data set [11] worked out at 2.97.

The values are drawn from ChEMBL document CHEMBL2424641, “Synthesis and evaluation of novel radioligands for positron emission tomography imaging of the orexin-2 receptor” (J Med Chem, 2013).
